# Measurements reported in ChEMBL document CHEMBL4477166, “18β-Glycyrrhetinic Acid Derivatives Possessing a Trihydroxylated A Ring Are Potent Gram-Positive Antibacterial Agents” (2016).
# Calls of active or inactive are those of the source. The rule behind the calls is not given here.
# What was measured:
# Escherichia coli [1] = test: Antibacterial activity against Escherichia coli ATCC 25922 measured after overnight incubation by microplate dilution assay; assay type: functional
# Pseudomonas aeruginosa [2] = test: Antibacterial activity against multi-drug resistant Pseudomonas aeruginosa at 100 uM measured after 5 to 6 hrs by microdilution assay; assay type: functional, organism-based
# In short: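 Log-phase cells seeded at 1 × 10⁵ CFU/mL. Single-dose screen at 100 μM, with DMSO cosolvent at most 1% v/v. Growth measured turbidimetrically at 620 nm, before and after incubation with vigorous shaking.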
# Staphylococcus aureus [3] = test: Antibacterial activity against methicillin-resistant Staphylococcus aureus by microdilution assay; assay type: functional
# In short: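 Log-phase cells seeded at 1 × 10⁵ CFU/mL. Twofold serial dilutions made in broth with DMSO cosolvent, at most 1% v/v. Turbidity read at 620 nm before and after incubation with vigorous shaking. MIC is the lowest concentration with no apparent growth versus the medium-plus-vehicle control. Run in triplicate.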
# Escherichia coli [4] = test: Antibacterial activity against Escherichia coli at 100 uM measured after 5 to 6 hrs by microdilution assay; assay type: functional, organism-based
# Pseudomonas aeruginosa [5] = test: Antibacterial activity against Pseudomonas aeruginosa at 100 uM measured after 5 to 6 hrs by microdilution assay; assay type: functional, organism-based
# Streptomyces scabiei [6] = test: Antibacterial activity against Streptomyces scabiei CGMCC4.7610246 by microdilution assay; assay type: functional
# In short: (§1)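 Turbidimetric broth microdilution. Log-phase cells were washed and resuspended in broth (LB at 37 °C for B. subtilis and S. aureus; oat bran broth at 28 °C for S. scabies) and seeded at 1 × 10⁵ CFU/mL. Twofold serial dilutions were made with DMSO ≤1% (v/v). A620 was read, then plates were incubated with vigorous shaking. MIC was the lowest concentration with no apparent growth versus vehicle-only medium without cells. Run in triplicate.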
# Staphylococcus aureus [7] = test: Antibacterial activity against Staphylococcus aureus ATCC 25923 by microdilution assay; assay type: functional; in short: as §1
# Bacillus subtilis [8] = test: Antibacterial activity against Bacillus subtilis ATCC 6051 by microdilution assay; assay type: functional; in short: as §1
# Staphylococcus aureus [9] = test: Reduction in narG expression in Staphylococcus aureus ATCC 25923 at 0.5 times MIC by qRT-PCR analysis relative to control; assay type: functional, organism-based
# In short: (§2)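 Bacteria were grown in broth with compound at 0.5 × MIC or vehicle to exponential phase (OD620 = 0.4) and then pelleted. Total RNA was reverse-transcribed, and SYBR-based real-time PCR was run against housekeeping genes. Relative expression versus control was calculated by 2^−ΔΔCT. Mean ± SEM, n = 3, significance at p < 0.05.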
# Staphylococcus aureus [10] = test: Effect on lytM expression in Staphylococcus aureus ATCC 25923 at 0.5 times MIC by qRT-PCR analysis; assay type: functional, organism-based; in short: as §2
# Staphylococcus aureus [11] = test: Upregulation of seaR expression in Staphylococcus aureus ATCC 25923 at 0.5 times MIC by qRT-PCR analysis relative to control; assay type: functional, organism-based; in short: as §2
# Bacillus subtilis [12] = test: Upregulation of yqhB expression in Bacillus subtilis ATCC 6051 at 0.5 times MIC by qRT-PCR analysis relative to control; assay type: functional, organism-based; in short: as §2
# Staphylococcus aureus [13] = test: Reduction in narG expression in methicillin-resistant Staphylococcus aureus at 0.5 times MIC by qRT-PCR analysis relative to control; assay type: functional, organism-based
# In short: (§3)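 MRSA grown in broth containing either 0.5 × MIC of test compound or vehicle alone. Cells harvested at exponential phase (OD₆₂₀ = 0.4). Total RNA reverse-transcribed, then SYBR-based real-time PCR run. Relative expression computed by the 2^−ΔΔCT method against the vehicle control or the parent-acid-treated group. Mean ± SEM, n = 3; significance set at p < 0.05.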
# Staphylococcus aureus [14] = test: Inhibition of hla expression in methicillin-resistant Staphylococcus aureus at 0.5 times MIC by qRT-PCR analysis relative to control; assay type: functional, organism-based; in short: as §3
# Bacillus subtilis [15] = test: Upregulation of yhdT expression in Bacillus subtilis ATCC 6051 at 0.5 times MIC by qRT-PCR analysis relative to control; assay type: functional, organism-based; in short: as §2
# Staphylococcus aureus [16] = test: Upregulation of hla expression in Staphylococcus aureus ATCC 25923 at 0.5 times MIC by qRT-PCR analysis relative to control; assay type: functional, organism-based; in short: as §2
# Bacillus subtilis [17] = test: Reduction in mmD expression in Bacillus subtilis ATCC 6051 at 0.5 times MIC by qRT-PCR analysis relative to control; assay type: functional, organism-based; in short: as §2
# Streptomyces scabiei [18] = test: Reduction in p450 expression in Streptomyces scabiei CGMCC4.7610246 at 0.5 times MIC by qRT-PCR analysis relative to control; assay type: functional, organism-based; in short: as §2
# Staphylococcus aureus [19] = test: Inhibition of seaR expression in methicillin-resistant Staphylococcus aureus at 0.5 times MIC by qRT-PCR analysis relative to control; assay type: functional, organism-based; in short: as §3
Compound,MIC (Escherichia coli [1]),Activity (Pseudomonas aeruginosa [2]),MIC (Staphylococcus aureus [3]),Activity (Escherichia coli [4]),Activity (Pseudomonas aeruginosa [5]),MIC (Streptomyces scabiei [6]),MIC (Staphylococcus aureus [7]),MIC (Bacillus subtilis [8]),Activity (Staphylococcus aureus [9]),Activity (Staphylococcus aureus [10]),Activity (Staphylococcus aureus [11]),Activity (Bacillus subtilis [12]),Activity (Staphylococcus aureus [13]),inhibition (Staphylococcus aureus [14]),Activity (Bacillus subtilis [15]),Activity (Staphylococcus aureus [16]),Activity (Bacillus subtilis [17]),Activity (Streptomyces scabiei [18]),inhibition (Staphylococcus aureus [19])
CC1(C)CC[C@H](O)[C@]2(C)[C@H]3CC=C4[C@@H]5C[C@@](C)(C(=O)O)CC[C@]5(C)CC[C@@]4(C)[C@]3(C)CC[C@@H]12,> 250 µg/mL,,,,,,,,,,,,,,,,,,
CC1(C)C(=O)[C@@H]2O[C@@H]2[C@]2(C)[C@H]3CC=C4[C@@H]5C[C@@](C)(C(=O)OCc6ccccc6)CC[C@]5(C)CC[C@@]4(C)[C@]3(C)CC[C@@H]12,,inactive,> 50 µg/mL,inactive,inactive,> 50 µg/mL,> 50 µg/mL,> 50 µg/mL,,,,,,,,,,,
CCOC(=O)[C@@]1(C)CC[C@]2(C)CC[C@]3(C)C(=CC(=O)[C@@H]4[C@@]5(C)[C@@H](O)[C@H](O)[C@H](O)C(C)(C)[C@@H]5CC[C@]43C)[C@@H]2C1,,inactive,4 µg/mL,inactive,inactive,2.1 µg/mL,4.2 µg/mL,16.9 µg/mL,,,,,,,,,,,
CC1(C)[C@H](O)[C@@H](O)[C@H](O)[C@]2(C)[C@H]3C(=O)C=C4[C@@H]5C[C@@](C)(C(=O)OCc6ccccc6)CC[C@]5(C)CC[C@@]4(C)[C@]3(C)CC[C@@H]12,,inactive,4 µg/mL,inactive,inactive,> 37.8 µg/mL,> 37.8 µg/mL,> 37.8 µg/mL,,,,,,,,,,,
CC1(C)C(=O)[C@@H]2O[C@@H]2[C@]2(C)[C@H]3C(=O)C=C4[C@@H]5C[C@@](C)(C(=O)OCc6ccccc6)CC[C@]5(C)CC[C@@]4(C)[C@]3(C)CC[C@@H]12,,inactive,> 50 µg/mL,inactive,inactive,> 50 µg/mL,> 50 µg/mL,> 50 µg/mL,,,,,,,,,,,
CCCCCOC(=O)[C@@]1(C)CC[C@]2(C)CC[C@]3(C)C(=CC[C@@H]4[C@@]5(C)[C@@H](O)[C@H](O)[C@H](O)C(C)(C)[C@@H]5CC[C@]43C)[C@@H]2C1,,inactive,> 50 µg/mL,inactive,inactive,> 50 µg/mL,> 50 µg/mL,> 50 µg/mL,,,,,,,,,,,
CC1(C)[C@@H](O)[C@@H](O)[C@H](O)[C@]2(C)[C@H]3CC=C4[C@@H]5C[C@@](C)(C(=O)OCc6ccccc6Cl)CC[C@]5(C)CC[C@@]4(C)[C@]3(C)CC[C@@H]12,,inactive,> 50 µg/mL,inactive,inactive,> 50 µg/mL,> 50 µg/mL,> 50 µg/mL,,,,,,,,,,,
CC1(C)[C@@H](O)[C@@H](O)[C@H](O)[C@]2(C)[C@H]3C(=O)C=C4[C@@H]5C[C@@](C)(C(=O)OCc6ccccc6)CC[C@]5(C)CC[C@@]4(C)[C@]3(C)CC[C@@H]12,,inactive,4 µg/mL,inactive,inactive,> 37.8 µg/mL,> 37.8 µg/mL,> 37.8 µg/mL,,,,,,,,,,,
CC1(C)[C@@H](O)[C@@H](O)[C@H](O)[C@]2(C)[C@H]3C(=O)C=C4[C@@H]5C[C@@](C)(C(=O)OCc6ccccc6[N+](=O)[O-])CC[C@]5(C)CC[C@@]4(C)[C@]3(C)CC[C@@H]12,,inactive,> 50 µg/mL,inactive,inactive,> 50 µg/mL,> 50 µg/mL,> 50 µg/mL,,,,,,,,,,,
CC1(C)[C@H](O)[C@@H](O)[C@H](O)[C@]2(C)[C@H]3C(=O)C=C4[C@@H]5C[C@@](C)(C(=O)O)CC[C@]5(C)CC[C@@]4(C)[C@]3(C)CC[C@@H]12,,inactive,> 50 µg/mL,inactive,inactive,> 50 µg/mL,> 50 µg/mL,> 50 µg/mL,,,,,,,,,,,
CC1(C)C(=O)CC[C@]2(C)[C@H]3C(=O)C=C4[C@@H]5C[C@@](C)(C(=O)OCc6ccccc6)CC[C@]5(C)CC[C@@]4(C)[C@]3(C)CC[C@@H]12,,inactive,> 50 µg/mL,inactive,inactive,> 50 µg/mL,> 50 µg/mL,> 50 µg/mL,,,,,,,,,,,
CCCCOC(=O)[C@@]1(C)CC[C@]2(C)CC[C@]3(C)C(=CC(=O)[C@@H]4[C@@]5(C)[C@@H](O)[C@H](O)[C@H](O)C(C)(C)[C@@H]5CC[C@]43C)[C@@H]2C1,,inactive,4 µg/mL,inactive,inactive,4.4 µg/mL,> 35.7 µg/mL,> 35.7 µg/mL,,,,,,,,,,,
CC1(C)[C@@H](O)CC[C@]2(C)[C@H]3C(=O)C=C4[C@@H]5C[C@@](C)(C(=O)O)CC[C@]5(C)CC[C@@]4(C)[C@]3(C)CC[C@@H]12 [ENOXOLONE],,inactive,> 50 µg/mL,inactive,inactive,> 50 µg/mL,> 50 µg/mL,> 50 µg/mL,inactive,inactive,Active,Active,inactive,Active,Active,Active,inactive,Active,Active
CC1(C)[C@@H](O)[C@@H](O)[C@H](O)[C@]2(C)[C@H]3CC=C4[C@@H]5C[C@@](C)(C(=O)O)CC[C@]5(C)CC[C@@]4(C)[C@]3(C)CC[C@@H]12,,inactive,> 32 µg/mL,inactive,inactive,31.2 µg/mL,15.6 µg/mL,> 31.2 µg/mL,,,,,,,,,,,
CC1(C)[C@@H](O)[C@@H](O)[C@H](O)[C@]2(C)[C@H]3CC=C4[C@@H]5C[C@@](C)(C(=O)OCc6ccccc6[N+](=O)[O-])CC[C@]5(C)CC[C@@]4(C)[C@]3(C)CC[C@@H]12,,inactive,> 50 µg/mL,inactive,inactive,> 50 µg/mL,> 50 µg/mL,> 50 µg/mL,,,,,,,,,,,
CC(C)OC(=O)[C@@]1(C)CC[C@]2(C)CC[C@]3(C)C(=CC(=O)[C@@H]4[C@@]5(C)[C@@H](O)[C@H](O)[C@H](O)C(C)(C)[C@@H]5CC[C@]43C)[C@@H]2C1,,inactive,8 µg/mL,inactive,inactive,> 34.8 µg/mL,> 34.8 µg/mL,> 34.8 µg/mL,,,,,,,,,,,
CC(C)OC(=O)[C@@]1(C)CC[C@]2(C)CC[C@]3(C)C(=CC[C@@H]4[C@@]5(C)[C@@H](O)[C@H](O)[C@H](O)C(C)(C)[C@@H]5CC[C@]43C)[C@@H]2C1,,inactive,2 µg/mL,inactive,inactive,4.2 µg/mL,8.4 µg/mL,> 33.9 µg/mL,,,,,,,,,,,
CC1(C)[C@@H](O)[C@@H](O)[C@H](O)[C@]2(C)[C@H]3C(=O)C=C4[C@@H]5C[C@@](C)(C(=O)OCc6ccc(Cl)cc6)CC[C@]5(C)CC[C@@]4(C)[C@]3(C)CC[C@@H]12,,inactive,> 50 µg/mL,inactive,inactive,> 50 µg/mL,> 50 µg/mL,> 50 µg/mL,,,,,,,,,,,
CC1(C)[C@@H](O)CC[C@]2(C)[C@H]3CC=C4[C@@H]5C[C@@](C)(C(=O)OCc6ccccc6)CC[C@]5(C)CC[C@@]4(C)[C@]3(C)CC[C@@H]12,,inactive,> 50 µg/mL,inactive,inactive,> 50 µg/mL,> 50 µg/mL,> 50 µg/mL,,,,,,,,,,,
